# High-throughput results deposited in PubChem by several laboratories.
# Only a selection was taken, and hits are over-represented in it overall.
# CHOP UPR activ – activators of apoptotic arm of unfolded protein response (CHOP). CHO-CHOP luciferase reporter, UPR activation, luminescence; percent of tunicamycin response over DMSO baseline. activation, % at 10 µM. 330,000 compounds, 0.34% hits. AID 449763;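 active = at 10 µM dose, activation of 40% or more, normalized to positive control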;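 also: 100% = tunicamycin at 10 µg/mL and 0% = DMSO alone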
#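 System: CHO-CHOP luciferase reporter cell line | Buffer or medium: F12 medium containing 10% fetal bovine serum | Doses: One dose, 10 µM in 0.5% DMSO | Times: 6 h compound exposure at 37 °C after overnight seeding | Signal: Luciferase luminescence | Read-out: % activation vs tunicamycin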
# CHOP inh – inhibitors of CHOP induction in ER stress response; CHO-K1 CHOP-promoter luciferase, tunicamycin-induced, 15-18 h; 220,000 compounds, 3.8% hits; inhibition, % at 10 µM;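 active = compounds that reduced the stress-induced luciferase reporter signal by more than about 70% of percent inhibition, limit read from the data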;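 also: 0% = tunicamycin plus vehicle and 100% = wells without tunicamycin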
# XBP1 UPR activ – adaptive UPR (XBP1) activation | CHO-XBP1 luciferase reporter, IRE1-XBP1 UPR activation, luminescence; percent of tunicamycin response, DMSO as zero | activation, % at 20 µM | AID 463104 | 330,000 compounds, 0.33% hits;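 active = versus positive control, 20 µM dose yields 30% or more activation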;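 also: 100% = tunicamycin at 10 µg/mL and 0% = DMSO only wells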
#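 assay system = CHO-XBP1 luciferase reporter cells | amount = 1000 cells/well | buffer or medium = F12 plus 10% FBS | compound dosing = single point, 20 µM final compound, 1% DMSO | incubation = 16-18 h cell attachment at 37 °C, then 6 h compound exposure | detection = Steady-Glo luminescence read | controls = tunicamycin 10 µg/mL and vehicle-only wells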
# 697 NFkB inh – lowers PMA/ionomycin-induced NF-kB signal in 697 B cells. 697 B-cell NF-kB luciferase reporter, 16 h. inhibition, % at 4 µM. 330,000 compounds, 0.33% hits. AID 435022; in the data active = inhibition above about 35%
# Jurkat NFkB inh – lowers PMA/ionomycin-induced NF-kB signal in Jurkat cells. inhibition, % at 4 µM. 330,000 compounds, 0.53% hits. AID 435003. PMA/ionomycin-induced NF-kB luciferase reporter, luminescence; in the data active = inhibition above about 50%
# Jurkat NFkB conf – lowers PMA/ionomycin-induced NF-kB signal in Jurkat cells; Jurkat NF-kB luciferase, 16 h; inhibition, % at 4 µM; shares compounds with Jurkat NFkB inh; 2,700 compounds, 27% hits;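 active = inhibition reaching about 45% at 4 µM in either replicate, limit read from the data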;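 also: plate controls were PMA/ionomycin stimulated DMSO wells for no effect and unstimulated DMSO wells for full effect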
# The depositor's hits bear a star; x = no result given.
SMILES,CHOP UPR activ,CHOP inh,XBP1 UPR activ,697 NFkB inh,Jurkat NFkB inh,Jurkat NFkB conf
Cc1ccc(-n2nc(C)c3c(C)c(CCC(=O)O)c(C)nc32)cc1C,0,x,-1,2,6,x
CSc1nnc(-c2sc3cc(C(F)(F)F)cnc3c2-c2ccccc2)n1C,-2,7,-2,-13,56*,17
CC1CCN(C(=O)CNC(=O)CNC(=O)Cc2ccccc2)CC1,2,x,-1,9,-2,x
CCOc1ccc(NC(=O)C(=O)NCCCn2ccnc2)cc1,1,1,-1,12,-9,x
O=C(/C=C/c1ccccn1)c1cc(Cl)cc(Cl)c1O,4,-25,-1,-11,67*,29
O=C1CC(c2cccc(Br)c2)c2cc3c(cc2N1)CCC3 (centres undefined),1,108*,3,-72,54*,45
Cc1cc(C)nc(N/N=C/c2ccccc2OCc2ccc([N+](=O)[O-])cc2)n1,6,-4,2,3,6,x
Cc1cc(NC(=O)CSc2nnc3c(C)cc4c(C)ccc(C)c4n23)no1,0,x,0,-34,59*,20
COc1ccc(C=C2c3ccccc3C(=O)c3ccccc32)c(OC)c1,4,31,20,13,66*,61*
Cc1ccc(N(C)S(=O)(=O)c2cccc(C(=O)N(C)Cc3cnn(-c4ccccc4)c3)c2)cc1,-2,x,-5,-38,6,x
CC(OC(=O)c1ccncc1)C(=O)NC1CCCC1 (centres undefined),-1,-10,-1,19,-5,x
COc1ccc(C(=O)COC(=O)c2ccccc2O)c(OC)c1,1,x,2,-20,-63,x
CC(C)(C)OC(=O)NCc1ccc(NC(=O)c2nc[nH]c2C(=O)NCCNC(=O)c2[nH]cnc2C(=O)Nc2ccc(CNC(=O)OC(C)(C)C)cc2)cc1,-2,x,0,15,62*,35
CNC[C@H](CC1CCCCC1)NC[C@H](Cc1ccccc1)NCCC12CC3CC(CC(C3)C1)C2,18,x,-9,21,91*,45
CCC(=O)N1c2ccc(S(=O)(=O)N3CCN(c4ccc([N+](=O)[O-])cc4)CC3)cc2CC1C (centres undefined),9,x,-4,32,52*,65*
CC(C)(C)c1csc(Sc2ccc([N+](=O)[O-])cn2)n1,3,-33,2,4,81*,40
N#Cc1c(Cl)nc(-c2ccncc2)nc1-c1ccccc1,-1,x,4,-4,-15,x
CC1CC(C)CN(c2ncnc3c2cnn3Cc2ccc(Cl)cc2)C1 (centres undefined),0,65,-6,-36,-3,x
COCCOC(=O)c1[nH]c2c(c1C)C(=O)CC(c1ccco1)C2 (centres undefined),0,x,6,-15,60*,10
CCn1c(/C=C/c2ccc(O)cc2)nc2ccccc2c1=O,1,x,4,-25,-25,x
O=C(CSCC(=O)Nc1ccccc1)N/N=C/c1c(O)ccc2ccccc12,-4,56,-2,17,63*,37
COc1ccc(OC)c(S(=O)(=O)Nc2c(C)n(C)n(-c3ccccc3)c2=O)c1,3,x,-4,6,-3,x
COc1ccc(NC(=O)c2cccc(N3C(=O)C4C5C=CC(C6CC56)C4C3=O)c2)cc1 (centres undefined),3,x,-5,-17,-4,x
COC(=O)c1[nH]c2c(c1C)C(=O)CC(c1cc(OC)ccc1OC)C2 (centres undefined),-2,x,1,-27,61*,29
CCOC(=O)c1sc(NC(=O)c2ccncc2)c(C#N)c1C,-2,19,0,13,-6,x
SMILES,CHOP UPR activ,CHOP inh,XBP1 UPR activ,697 NFkB inh,Jurkat NFkB inh,Jurkat NFkB conf
COc1ccc(N/C=C/C(=O)c2ccc(C)cc2)c([N+](=O)[O-])c1,8,x,0,-191,-179,-84
Cc1c(C(=O)OCc2ccccc2)[nH]c2c1C(=O)CC(c1ccco1)C2 (centres undefined),0,x,10,-8,63*,39
COc1ccccc1NC(=O)Nc1ccccc1C(=O)NCCCN1CCOCC1,0,-3,0,-1,-11,x
CCOC(=O)Cc1cc(=O)n2[nH]c(C(C)(C)C)cc2n1,0,-13,-1,-6,12,x
CCOC(=O)c1ccc(-c2c(-c3cc(OC)c(OC)c(OC)c3)noc2C)cc1F,-2,x,6,-38,57*,36
O=[N+]([O-])c1ccc(CN2CCN(c3ccc([N+](=O)[O-])cc3)CC2)cc1,0,x,4,-15,60*,21
Oc1ccc(Br)cc1/C=N/Nc1nc(N2CCCCC2)nc(N2CCOCC2)n1,2,15,-3,22,-16,x
CCOc1ccc(S(=O)(=O)N2CCOCC2)cc1NC(=O)c1ccc(N2CCCC2=O)cc1,-1,x,-3,-3,12,x
Cc1onc(-c2ccccc2Cl)c1C(=O)N1CCN(C=O)CC1,-1,x,-7,-7,-5,x
CCC(=O)NC(=S)Nc1c(C)cc(Br)cc1C,1,13,-2,10,-3,x
CCOC(=O)c1[nH]c2c(c1C)C(=O)CC(c1ccco1)C2 (centres undefined),-2,x,10,-42,75*,55*
Cc1cccc(Cn2c(-c3ccc[nH]c3=O)nc3ccccc32)c1,-1,x,-2,-9,-11,x
Cc1cccc(N2CCN(C(=O)c3ccc(CS(=O)(=O)c4ccccc4C)o3)CC2C)c1 (centres undefined),4,x,20,9,65*,52*
COC(=O)c1ccc(N2CCCCC2)c(NS(=O)(=O)c2ccc(C)cc2)c1,-1,20,-2,-16,3,x
CC(=O)Nc1ccc(S(=O)(=O)N[C@@H](C)C(=O)NC2CCCc3ccccc32)cc1 (some centres undefined),-1,x,-3,8,-7,x
O=C(O)CC/C(=N/Nc1ncc(C(F)(F)F)cc1Cl)C(=O)O,-1,-17,0,11,11,x
COC(=O)[C@H](Cc1c[nH]c2ccccc12)NC(=O)NCc1ccccc1,0,x,-3,21,3,x
COc1ccc(C(C)=O)cc1COC(=O)c1ccc2c(c1)OCCO2,-1,x,-2,5,1,x
CC(=NNC(=O)c1ccc(NS(=O)(=O)c2cccs2)cc1)c1ccc(OCC(N)=O)cc1,2,x,7,10,0,x
Cc1ccc(NC(=O)COC(=O)C2COc3ccccc3O2)cc1 (centres undefined),0,x,-1,7,-4,x
COc1cc(-c2noc(C)c2C#Cc2ccsc2)cc(OC)c1OC,1,x,15,-34,63*,57*
Cc1ccc(S(=O)(=O)Nc2ccccc2-c2ccccc2)cc1,-1,29,3,-50,59*,50*
CSc1nc(N)c2ncn([C@@H]3O[C@H](COP(=O)(O)OP(=O)(O)OP(=O)(O)O)[C@H](O)C3O)c2n1 (some centres undefined),x,11,x,x,x,x
